# A selection: hits, their analogues and other compounds. The true share with any hit is near 3.4%.
# VIM-2 inhibitor – inhibitors of Pseudomonas aeruginosa VIM-2 metallo-beta-lactamase; hit rate 0.89% among 290,000; AID 1527; purified VIM-2, nitrocefin hydrolysis, epi-absorbance fluorescence; inhibition, % at 5.6 µM;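 active means inhibition above the mean of all tested compounds plus 3 SD, cutoff set per screening run, cut at about 7.5% in these data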;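 further: red hydrolysis product quenches plate fluorescence so inhibitors raise well fluorescence; 0% = enzyme with DMSO and 100% = DMSO without enzyme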
# IMP-1 inhibitor – inhibitors of Pseudomonas aeruginosa IMP-1 metallo-beta-lactamase; AID 1556; purified IMP-1, nitrocefin hydrolysis, epi-absorbance fluorescence; inhibition, % at 5.6 µM; hit rate 0.45% among 290,000;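 active means inhibition above the mean plus 3 SD of all compounds in the same screening run, cut at about 4.5% in these data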;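 further: 0% = IMP-1 with DMSO and 100% = DMSO wells lacking enzyme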
#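 Test system: recombinant IMP-1 enzyme, purified / Medium: HEPES buffer pH 7.1 with ZnSO4 and Brij 35 / Doses: single dose, 5.6 µM / Times: 25 °C, 15 min preincubation, 25 min reaction / Detection: Epi-absorbance via hydrolysed-nitrocefin quenching of white-plate fluorescence, 480/530 nm, EDTA stop / Evaluation: percent inhibition from optical density relative to buffer-blank wells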
# MEKK2mut PB1 HTS – signal of MEK5 binding to mutant human MEKK2 PB1 domain | bead flow cytometry, Alexa488-MEK5 binding to MEKK2 mutant | percent response, % at 10 µM | hit rate 0.35% among 290,000 | AID 1530; in the data active means percent response above about 24%, passing the limit was not always enough
# MEKK2wt PB1 HTS – raises or lowers MEK5 binding to wildtype human MEKK2 PB1 domain; Q9Y2U5; bead flow cytometry, Alexa488-MEK5 binding to MEKK2 WT; actives lie on both sides; binding response (% of control), % at 10 µM; hit rate 1.1% among 290,000; AID 1531; in the data active means binding response below about 67% or above about 130%
# MEKK3 PB1 HTS – raises or lowers MEK5 binding to the human MEKK3 PB1 domain | Q99759 | bead-based flow cytometry, Alexa488-MEK5 binding to MEKK3; actives lie on both sides; 0 = blocked by unlabeled MEK5, 100 = vehicle | AID 1529 | binding response (% of control), % at 10 µM | hit rate 1.4% among 290,000;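 active means binding response more than 3 SD above or below the average of its plate-row segment, actives on both sides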;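 further: Alexa488 bead fluorescence after subtracting the streptavidin-only scavenger bead signal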
# Target sequence (Q99759 whole entry, looked up, the tested form may be a part): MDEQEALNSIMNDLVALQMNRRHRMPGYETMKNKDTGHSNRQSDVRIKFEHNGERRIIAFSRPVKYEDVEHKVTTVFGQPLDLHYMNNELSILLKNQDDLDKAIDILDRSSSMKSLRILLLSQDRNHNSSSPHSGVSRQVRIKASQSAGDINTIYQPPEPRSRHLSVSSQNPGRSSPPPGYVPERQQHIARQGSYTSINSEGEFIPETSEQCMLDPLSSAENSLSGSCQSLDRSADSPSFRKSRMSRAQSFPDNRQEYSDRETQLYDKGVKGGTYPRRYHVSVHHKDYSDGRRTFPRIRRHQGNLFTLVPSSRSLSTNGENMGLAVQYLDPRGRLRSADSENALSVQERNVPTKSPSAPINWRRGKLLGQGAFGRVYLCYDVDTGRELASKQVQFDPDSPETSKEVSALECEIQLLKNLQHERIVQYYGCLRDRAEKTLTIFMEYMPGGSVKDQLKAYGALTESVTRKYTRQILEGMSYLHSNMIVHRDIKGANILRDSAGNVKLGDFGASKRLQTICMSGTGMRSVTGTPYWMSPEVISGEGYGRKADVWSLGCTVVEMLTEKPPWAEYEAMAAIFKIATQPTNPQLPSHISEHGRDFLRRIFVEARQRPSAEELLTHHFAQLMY
# MEKK2wt confirm – raises or lowers MEK5 binding to wildtype human MEKK2, retest; hit rate 2.4% among 5,900; bead flow cytometry, Alexa488-MEK5 binding to MEKK2 WT; actives lie on both sides; AID 1892; shares compounds with MEKK3 PB1 HTS; binding response (% of control), % at 10 µM; in the data active means binding response below about 16% or above about 210%; inactive means in between
# MEKK2mut confirm – signal of MEK5 binding to mutant human MEKK2, retest. shares compounds with MEKK3 PB1 HTS. bead flow cytometry, Alexa488-MEK5 binding to MEKK2 mutant. percent response, % at 10 µM. hit rate 2% among 5,900; in the data active means percent response mostly above about 71%, no sharp cut-off; inactive means mostly below about 38%;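 further: higher means compound restores mutant binding toward wildtype level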
# MEKK3 confirm – confirmation of inhibitors of MEK5 binding to human MEKK3. shares compounds with MEKK3 PB1 HTS. bead flow cytometry, Alexa488-MEK5 binding to MEKK3; hits give low values. binding response (% of control), % at 10 µM. hit rate 1.8% among 5,900;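 active means binding response below 72% of control, or above a set upper limit, though filed actives all read lower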;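 further: 100% = DMSO only wells and 0% = binding blocked by excess unlabeled MEK5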
# An asterisk follows results filed as active; . = no result shown; [ ] = remark or other dose.
SMILES,VIM-2 inhibitor,IMP-1 inhibitor,MEKK2mut PB1 HTS,MEKK2wt PB1 HTS,MEKK3 PB1 HTS,MEKK2wt confirm,MEKK2mut confirm,MEKK3 confirm
Cn1c(=O)oc2cc(S(=O)(=O)N3CCN(c4ccccn4)CC3)ccc21,0.3,1.8,-9.0,64.0,50.0*[inhibitor],108.0,13.0,111.0
CCN1CCN(c2ccc(NC(=O)CCc3c(C)nc4c(-c5ccccc5)c(C)nn4c3C)cc2)CC1,1.4,4.9*,23.0,138.0*,107.0,113.0,13.0,94.0
COc1ccccc1NC(=O)C(C/C=C(\C)Cl)C(C)=O (configuration not stated),-2.4,-1.7,-9.0,83.0,79.0*[inhibitor],103.0,-6.0,101.0
O=C(Nc1nnc(-c2ccc3c(c2)CCCC3)o1)C1CCCCC1,-1.1,-2.1,11.0,103.0,104.0,.,.,.
Cn1c(=O)c2c(SCCN3CCOCC3)nc(C3CCCC3)nc2n(C)c1=O,-2.1,-2.5,-4.0,74.0,58.0*[inhibitor],104.0,-2.0,99.0
CCOC(=O)C1=C(C)N(C)C(C)=C(C(=O)OCC)C1c1ccc(Cl)cc1,-1.0,-1.8,0.0,107.0,130.0*,21.0,-25.0,46.0*
O=C(NC1CCCc2ccccc21)C1CCC(CNS(=O)(=O)c2cccc3nsnc23)CC1 (configuration not stated),-2.5,-4.2,7.0,105.0,107.0,.,.,.
CCOc1ccc2c3c(c(=O)oc2c1OCC)CCCC3,2.0,-2.1,3.0,107.0,109.0,.,.,.
Cc1cc(NC(=O)c2ccccc2Cl)no1,-1.3,-1.6,-30.0,59.0,35.0*[inhibitor],106.0,-1.0,99.0
COCc1cc(C)nc(OCC(=O)N/N=C/c2ccccc2O)c1C#N,-4.2,-1.3,188.0*,85.0,92.0,98.0,0.0,99.0
O=C(CCc1c[nH]c2ccccc12)N=Nc1c(O)[nH]c2ccccc12,2.8,-2.7,-1.0,102.0,97.0,.,.,.
N#CC1=C(SCC(N)=O)NC(=O)CC1c1ccccc1Cl (configuration not stated),-3.6,-2.1,16.0,111.0,111.0,.,.,.
CCOc1cc(CNCCc2ccc(S(N)(=O)=O)cc2)cc(Cl)c1OCc1ccccc1,-1.4,-2.7,36.0*,206.0*,105.0,130.0,16.0,103.0
C=CCS/C(N)=N\N=C\c1c(O)ccc2ccccc12,-1.4,-1.6,24.0,131.0,139.0*,107.0,5.0,106.0
Cc1ccc(N/C=C2\C(=O)N(c3ccc(F)cc3F)C(c3cccnc3)S2(=O)=O)cc1 (configuration not stated),-1.9,-3.3,27.0,113.0,131.0*,104.0,0.0,101.0
COc1cccc(NC(=O)c2ccc(NCCCN3CC(C)CC(C)C3)c([N+](=O)[O-])c2)c1 (configuration not stated),-0.8,-0.4,19.0,139.0*,111.0,147.0,16.0,109.0
O=C(NCC1CCCO1)c1ccc(NC(=O)C2CCCCC2C(=O)O)cc1 (configuration not stated),-0.1,-2.5,3.0,102.0,103.0,.,.,.
O=C(CCN1C(=O)S/C(=C\c2ccccc2)C1=O)N1CCOCC1,3.4,1.7,19.0,118.0,110.0,.,.,.
Nc1nonc1C(=O)NCCN=Cc1ccccc1O,-3.5,-0.5,3.0,102.0,106.0,.,.,.
COc1ccc(NC(=O)c2cc(-c3cc(C)cc(C)c3O)n[nH]2)cc1Cl,-2.2,-1.6,9.0,167.0*,107.0,150.0,16.0,102.0
COC(=O)CCC(=O)OC1(C)C(=O)C2=CN(Cc3ccc4c(c3)OCO4)C(c3ccc(OC)cc3)=CC2=C(Br)C1=O (configuration not stated),.,.,53.0*,.,83.0,102.0,0.0,104.0
Cc1nn(-c2ccccc2C(=O)O)c(=O)c2ccccc12,3.0,-5.5,-26.0,-1.0*[inhibitor],2.0*[inhibitor],103.0,2.0,103.0
CC(C)Oc1ccc(CN=C(N)N=C(N)N)cc1Cl,-2.5,-1.1,23.0,116.0,105.0,.,.,.
COc1ccc(CNC(C)CCc2ccccc2)cc1 (configuration not stated),-2.6,-2.9,9.0,113.0,107.0,.,.,.
O=C(O)CN1CCN(Cc2ccccc2)C1=O,0.9,-4.3,-4.0,97.0,95.0,.,.,.
SMILES,VIM-2 inhibitor,IMP-1 inhibitor,MEKK2mut PB1 HTS,MEKK2wt PB1 HTS,MEKK3 PB1 HTS,MEKK2wt confirm,MEKK2mut confirm,MEKK3 confirm
COc1cc(/C=N/NC(=O)CN(Cc2ccccc2)S(=O)(=O)c2ccc3c(c2)OCCO3)ccc1O,-7.1,-3.7,0.0,107.0,136.0*,101.0,0.0,102.0
Cc1cc(NC(=O)c2sc(Nc3cccc(C(F)(F)F)c3)nc2N)no1,-1.3,-2.7,9.0,128.0,140.0*,105.0,8.0,104.0
COc1ccc(C(=O)c2cc([N+](=O)[O-])ccc2N2CCN(C)CC2)cc1,-0.8,-1.0,-6.0,98.0,90.0,.,.,.
CC(=O)Nc1ccc(SCCC2CCCCN2C)cc1 (configuration not stated),-5.1,-3.7,2.0,102.0,100.0,.,.,.
COc1ccc(-c2nsc3c(SCc4ccccc4)ncnc23)cc1,-2.7,0.9,0.0,107.0,144.0*,97.0,1.0,101.0
COc1ccccc1Nc1nc(-c2cccc([N+](=O)[O-])c2)nc2ccccc12,-4.3,-4.7,-3.0,89.0,91.0,.,.,.
CN1CCN(c2nc(Nc3ccc(F)cc3)nc(Nc3ccc(F)cc3)n2)CC1,-1.9,-2.1,33.0*,145.0*,113.0,137.0,16.0,104.0
COc1cc2c3nnc(-c4ccccc4)c-3cn(Cc3ccccc3F)c2cc1OC,-0.1,-1.6,26.0,153.0*,96.0,132.0,13.0,99.0
O=C(CSc1nc2ccccc2c(=O)n1-c1ccccc1)N/N=C/C=C/c1ccccc1[N+](=O)[O-],-3.0,-2.5,0.0,98.0,100.0,.,.,.
Cc1ccccc1CNC(=O)/C=C\C(=O)O,-2.3,-2.7,0.0,108.0,108.0,.,.,.
COCc1nnc(NS(=O)(=O)c2ccc(C)cc2)s1,2.2,-2.0,-16.0,0.0*[inhibitor],0.0*[inhibitor],99.0,-2.0,99.0
O=C(c1ccco1)N1CCN(C(=O)N2c3ccccc3Sc3ccccc32)CC1,-0.5,-2.9,-8.0,90.0,78.0*[inhibitor],97.0,-4.0,96.0
CN(C)C(CNc1ncnc2sccc12)c1cccs1 (configuration not stated),-2.8,-1.3,-3.0,105.0,103.0,.,.,.
O=C(Nc1ccccc1)N1N=CCC1c1ccccc1 (configuration not stated),-0.7,-1.4,7.0,106.0,104.0,.,.,.

# Screens from PubChem BioAssay.
